The test system of data set [1] is RAW264.7. Kind of data set: Cytotoxicity against mouse RAW264.7 cells assessed as cell viability at 1 to 5 uM incubated for 24 hrs by MTS assay. The data set is classed as cell-based. Particulars: raw264.7, 24 h. A digest of the protocol: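 RAW264.7 macrophages (passage 5–16) were grown in DMEM GlutaMAX with 10% FBS at 37 °C and 5% CO₂, then seeded at 25,000 cells/cm². The next day, medium was replaced with inhibitor-containing medium for 24 h at 37 °C. MTS reagent was added for 2 h at 37 °C in the dark. Absorbance was read at 490 nm and expressed as % of control.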

In data set [2] the target is T1, Histone deacetylase 3 (Mus musculus) (UniProt O88895).
T1 sequence (whole entry): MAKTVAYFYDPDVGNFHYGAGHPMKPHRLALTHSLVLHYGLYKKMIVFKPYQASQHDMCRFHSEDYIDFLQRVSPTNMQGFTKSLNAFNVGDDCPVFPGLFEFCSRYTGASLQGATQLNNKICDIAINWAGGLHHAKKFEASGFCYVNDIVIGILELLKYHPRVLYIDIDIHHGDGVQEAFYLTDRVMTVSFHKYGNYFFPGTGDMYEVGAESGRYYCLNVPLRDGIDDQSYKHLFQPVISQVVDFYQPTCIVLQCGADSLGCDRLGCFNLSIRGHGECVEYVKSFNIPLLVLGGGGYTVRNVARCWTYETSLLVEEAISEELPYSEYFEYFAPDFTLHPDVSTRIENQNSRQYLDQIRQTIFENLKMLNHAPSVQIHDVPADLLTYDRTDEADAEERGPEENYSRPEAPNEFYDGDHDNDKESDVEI
Kind of data set: Inhibition of HDAC3 in LPS/IFNgamma-stimulated mouse RAW blue cells assessed as NFkappaB transcriptional activity measured as SEAP activity at 1 to 5 uM pretreated for 16 hrs followed by LPS stimulation and measured after 4 hrs by quanti blue reagent-based reporter gene assay. A digest of the protocol:
(§1)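 NF-κB SEAP reporter assay in RAW264.7-derived RAW-Blue cells (passage 4–14), seeded at about 550,000 cells/mL. Cells were pre-incubated with inhibitor for 16 h, then stimulated with 10 ng/mL LPS/IFNγ for 4 h. Supernatant was mixed 1:9 into QUANTI-Blue and incubated 3 h at 37 °C; absorbance was read at 650 nm as % of control. Mean ± SD of 3 independent experiments.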

Data set [3] has as its target T1, Histone deacetylase 3 (Mus musculus). Kind of data set: Inhibition of HDAC3 in LPS/IFNgamma-stimulated mouse RAW264.7 cells assessed as IL-6 gene expression at 1 uM pretreated for 16 hrs followed by LPS stimulation and measured after 4 hrs by RT-qPCR analysis. Type of data set: cell-based. A digest of the protocol:
(§2)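 RAW264.7 cells were treated with inhibitor for 20 h in total, with LPS/IFNγ added for the final 4 h; vehicle was a proportional DMSO dilution. Cells were washed twice with DPBS, total RNA was isolated, and IL10, iNOS, IL6 and TNFα transcripts were quantified by RT-qPCR relative to vehicle. Mean ± SD of 2–3 independent experiments.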
For orientation: In qPCR the cycle at which signal appears reflects the starting amount.

For data set [4] the target is unchanged. The experiment in a line: Inhibition of HDAC3 in LPS/IFNgamma-stimulated mouse RAW264.7 cells assessed as iNOS gene expression at 1 uM pretreated for 16 hrs followed by LPS stimulation and measured after 4 hrs by RT-qPCR analysis. Type of data set: cell-based. Put shortly:
as §2

The target is the same in data set [5]. The experiment in a line: Inhibition of HDAC3 in LPS/IFNgamma-stimulated mouse RAW264.7 cells assessed as IL-10 gene expression at 1 uM pretreated for 16 hrs followed by LPS stimulation and measured after 4 hrs by RT-qPCR analysis. The data set is classed as cell-based. Put shortly: as §2
Data set [6] shares this target. The experiment in a line: Inhibition of HDAC3 in LPS/IFNgamma-stimulated mouse RAW264.7 cells assessed as TNF-alpha gene expression at 1 uM pretreated for 16 hrs followed by LPS stimulation and measured after 4 hrs by RT-qPCR analysis. Type of data set: cell-based. A digest of the protocol: as §2
Data set [7] concerns the target Histone deacetylase 2 (Homo sapiens, UniProt Q92769). The experiment in a line: Inhibition of human recombinant C-terminal FLAG-tagged HDAC2 using Boc-Lys-(epsilon-Ac)-AMC as fluorogenic substrate incubated for 90 mins by fluorescence based assay.
The species entered for data set [8] is Homo sapiens. The experiment in a line: Selectivity ratio of IC50 for human recombinant C-terminal His-tagged HDAC3/NCOR2 to IC50 for human recombinant C-terminal His/FLAG-tagged HDAC1. Put shortly: (§3)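 Fluorogenic assay using human recombinant HDAC1 (FLAG/His), HDAC2 (FLAG) or HDAC3/NcoR2 (His) in pH 8.0 Tris buffer with NaCl, KCl, MgCl₂, 0.01% Triton-X and 1 mg/mL BSA. Enzyme, inhibitor dilutions and Boc-Lys(ε-Ac)-AMC were incubated 90 min at 37 °C. Trypsin/200 μM vorinostat stop solution was added for 30 min, then fluorescence read (ex 370/em 460 nm). IC50s came from curve fits; the ratio is HDAC3 IC50 over HDAC2 or HDAC1 IC50.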

The species entered for data set [9] is Homo sapiens. The experiment in a line: Selectivity ratio of IC50 for human recombinant C-terminal His-tagged HDAC3/NCOR2 to IC50 for human recombinant C-terminal FLAG-tagged HDAC2. A digest of the protocol:
as §3

Data set [10] deals with Histone deacetylase 1 (Homo sapiens, UniProt Q13547). Kind of data set: Inhibition of human recombinant C-terminal His/FLAG-tagged HDAC1 using Boc-Lys-(epsilon-Ac)-AMC as fluorogenic substrate incubated for 90 mins by fluorescence based assay.
Data set [11] concerns the target Histone deacetylase 3/Nuclear receptor corepressor 2 (HDAC3/NCoR2) (Homo sapiens, UniProt O15379). Kind of data set: Inhibition of human recombinant C-terminal His-tagged HDAC3/NCOR2 using Boc-Lys-(epsilon-Ac)-AMC as fluorogenic substrate incubated for 90 mins by fluorescence based assay. Type of data set: protein-complex assay.
Data set [12] concerns the target Histone deacetylase 1 (Mus musculus) (UniProt O09106). Kind of data set: Inhibition of HDAC1 in LPS/IFNgamma-stimulated mouse RAW blue cells assessed as upregulation of NFkappaB transcriptional activity by measuring increase in SEAP activity at 1 to 5 uM pretreated for 16 hrs followed by LPS stimulation and measured after 4 hrs by quanti blue reagent-based reporter gene assay. A digest of the protocol: as §1

The target in data set [13] is T2, Histone deacetylase 1/2 (Mus musculus) (UniProt O09106+P70288). The experiment in a line: Inhibition of HDAC1/2 in LPS/IFNgamma-stimulated mouse RAW264.7 cells assessed as upregulation of IL-6 gene expression at 1 to 5 uM pretreated for 16 hrs followed by LPS stimulation and measured after 4 hrs by RT-qPCR analysis. Type of data set: cell-based. Put shortly: as §2

Data set [14] concerns the target T2, Histone deacetylase 1/2 (Mus musculus). The experiment in a line: Inhibition of HDAC1/2 in LPS/IFNgamma-stimulated mouse RAW264.7 cells assessed as upregulation of TNF-alpha gene expression at 1 to 5 uM pretreated for 16 hrs followed by LPS stimulation and measured after 4 hrs by RT-qPCR analysis. The data set is classed as cell-based. Put shortly:
as §2

Data set [15] has the same target. Kind of data set: Inhibition of HDAC1/2 in LPS/IFNgamma-stimulated mouse RAW264.7 cells assessed as upregulation of iNOS gene expression at 1 to 5 uM pretreated for 16 hrs followed by LPS stimulation and measured after 4 hrs by RT-qPCR analysis. Type of data set: cell-based. A digest of the protocol: as §2
For data set [16] the target is unchanged. Kind of data set: Inhibition of HDAC1/2 in LPS/IFNgamma-stimulated mouse RAW264.7 cells assessed as upregulation of IL-10 gene expression at 1 to 5 uM pretreated for 16 hrs followed by LPS stimulation and measured after 4 hrs by RT-qPCR analysis. Type of data set: cell-based. A digest of the protocol:
as §2

Data set [17] has the same target. The experiment in a line: Inhibition of HDAC1/2 in LPS/IFNgamma-stimulated mouse RAW264.7 cells assessed as upregulation of iNOS gene expression at pretreated for 16 hrs followed by LPS stimulation and measured after 4 hrs by RT-qPCR analysis. The data set is classed as cell-based. A digest of the protocol: as §2
For data set [18] the target is unchanged. The experiment in a line: Inhibition of HDAC1/2 in LPS/IFNgamma-stimulated mouse RAW264.7 cells assessed as upregulation of TNF-alpha gene expression at pretreated for 16 hrs followed by LPS stimulation and measured after 4 hrs by RT-qPCR analysis. Type of data set: cell-based. A digest of the protocol:
as §2

The target is the same in data set [19]. The experiment in a line: Inhibition of HDAC1/2 in LPS/IFNgamma-stimulated mouse RAW264.7 cells assessed as upregulation of IL-6 gene expression at pretreated for 16 hrs followed by LPS stimulation and measured after 4 hrs by RT-qPCR analysis. The data set is classed as cell-based. Put shortly: as §2
Data set [20] shares this target. The experiment in a line: Inhibition of HDAC1/2 in LPS/IFNgamma-stimulated mouse RAW264.7 cells assessed as upregulation of IL-10 gene expression at pretreated for 16 hrs followed by LPS stimulation and measured after 4 hrs by RT-qPCR analysis. The data set is classed as cell-based. Put shortly: as §2

The structures appear in SMILES notation. Active and inactive are the calls of the source. The rule behind the calls is not given here.

Sequence of Histone deacetylase 3/Nuclear receptor corepressor 2 (HDAC3/NCoR2) (O15379 whole entry): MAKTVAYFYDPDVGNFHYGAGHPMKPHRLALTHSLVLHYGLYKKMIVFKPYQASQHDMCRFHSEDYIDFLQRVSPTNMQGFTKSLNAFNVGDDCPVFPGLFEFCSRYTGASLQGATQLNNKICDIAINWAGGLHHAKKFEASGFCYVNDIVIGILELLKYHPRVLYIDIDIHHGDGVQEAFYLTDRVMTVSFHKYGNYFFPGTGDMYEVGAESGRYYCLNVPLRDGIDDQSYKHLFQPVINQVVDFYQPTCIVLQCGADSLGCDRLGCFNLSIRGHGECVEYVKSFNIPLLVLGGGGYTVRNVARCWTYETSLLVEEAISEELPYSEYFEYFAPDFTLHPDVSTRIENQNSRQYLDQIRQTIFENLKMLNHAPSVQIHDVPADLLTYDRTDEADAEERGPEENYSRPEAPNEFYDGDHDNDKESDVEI
Sequence of Histone deacetylase 3/Nuclear receptor corepressor 2 (HDAC3/NCoR2) (Q9Y618 whole entry, further chain): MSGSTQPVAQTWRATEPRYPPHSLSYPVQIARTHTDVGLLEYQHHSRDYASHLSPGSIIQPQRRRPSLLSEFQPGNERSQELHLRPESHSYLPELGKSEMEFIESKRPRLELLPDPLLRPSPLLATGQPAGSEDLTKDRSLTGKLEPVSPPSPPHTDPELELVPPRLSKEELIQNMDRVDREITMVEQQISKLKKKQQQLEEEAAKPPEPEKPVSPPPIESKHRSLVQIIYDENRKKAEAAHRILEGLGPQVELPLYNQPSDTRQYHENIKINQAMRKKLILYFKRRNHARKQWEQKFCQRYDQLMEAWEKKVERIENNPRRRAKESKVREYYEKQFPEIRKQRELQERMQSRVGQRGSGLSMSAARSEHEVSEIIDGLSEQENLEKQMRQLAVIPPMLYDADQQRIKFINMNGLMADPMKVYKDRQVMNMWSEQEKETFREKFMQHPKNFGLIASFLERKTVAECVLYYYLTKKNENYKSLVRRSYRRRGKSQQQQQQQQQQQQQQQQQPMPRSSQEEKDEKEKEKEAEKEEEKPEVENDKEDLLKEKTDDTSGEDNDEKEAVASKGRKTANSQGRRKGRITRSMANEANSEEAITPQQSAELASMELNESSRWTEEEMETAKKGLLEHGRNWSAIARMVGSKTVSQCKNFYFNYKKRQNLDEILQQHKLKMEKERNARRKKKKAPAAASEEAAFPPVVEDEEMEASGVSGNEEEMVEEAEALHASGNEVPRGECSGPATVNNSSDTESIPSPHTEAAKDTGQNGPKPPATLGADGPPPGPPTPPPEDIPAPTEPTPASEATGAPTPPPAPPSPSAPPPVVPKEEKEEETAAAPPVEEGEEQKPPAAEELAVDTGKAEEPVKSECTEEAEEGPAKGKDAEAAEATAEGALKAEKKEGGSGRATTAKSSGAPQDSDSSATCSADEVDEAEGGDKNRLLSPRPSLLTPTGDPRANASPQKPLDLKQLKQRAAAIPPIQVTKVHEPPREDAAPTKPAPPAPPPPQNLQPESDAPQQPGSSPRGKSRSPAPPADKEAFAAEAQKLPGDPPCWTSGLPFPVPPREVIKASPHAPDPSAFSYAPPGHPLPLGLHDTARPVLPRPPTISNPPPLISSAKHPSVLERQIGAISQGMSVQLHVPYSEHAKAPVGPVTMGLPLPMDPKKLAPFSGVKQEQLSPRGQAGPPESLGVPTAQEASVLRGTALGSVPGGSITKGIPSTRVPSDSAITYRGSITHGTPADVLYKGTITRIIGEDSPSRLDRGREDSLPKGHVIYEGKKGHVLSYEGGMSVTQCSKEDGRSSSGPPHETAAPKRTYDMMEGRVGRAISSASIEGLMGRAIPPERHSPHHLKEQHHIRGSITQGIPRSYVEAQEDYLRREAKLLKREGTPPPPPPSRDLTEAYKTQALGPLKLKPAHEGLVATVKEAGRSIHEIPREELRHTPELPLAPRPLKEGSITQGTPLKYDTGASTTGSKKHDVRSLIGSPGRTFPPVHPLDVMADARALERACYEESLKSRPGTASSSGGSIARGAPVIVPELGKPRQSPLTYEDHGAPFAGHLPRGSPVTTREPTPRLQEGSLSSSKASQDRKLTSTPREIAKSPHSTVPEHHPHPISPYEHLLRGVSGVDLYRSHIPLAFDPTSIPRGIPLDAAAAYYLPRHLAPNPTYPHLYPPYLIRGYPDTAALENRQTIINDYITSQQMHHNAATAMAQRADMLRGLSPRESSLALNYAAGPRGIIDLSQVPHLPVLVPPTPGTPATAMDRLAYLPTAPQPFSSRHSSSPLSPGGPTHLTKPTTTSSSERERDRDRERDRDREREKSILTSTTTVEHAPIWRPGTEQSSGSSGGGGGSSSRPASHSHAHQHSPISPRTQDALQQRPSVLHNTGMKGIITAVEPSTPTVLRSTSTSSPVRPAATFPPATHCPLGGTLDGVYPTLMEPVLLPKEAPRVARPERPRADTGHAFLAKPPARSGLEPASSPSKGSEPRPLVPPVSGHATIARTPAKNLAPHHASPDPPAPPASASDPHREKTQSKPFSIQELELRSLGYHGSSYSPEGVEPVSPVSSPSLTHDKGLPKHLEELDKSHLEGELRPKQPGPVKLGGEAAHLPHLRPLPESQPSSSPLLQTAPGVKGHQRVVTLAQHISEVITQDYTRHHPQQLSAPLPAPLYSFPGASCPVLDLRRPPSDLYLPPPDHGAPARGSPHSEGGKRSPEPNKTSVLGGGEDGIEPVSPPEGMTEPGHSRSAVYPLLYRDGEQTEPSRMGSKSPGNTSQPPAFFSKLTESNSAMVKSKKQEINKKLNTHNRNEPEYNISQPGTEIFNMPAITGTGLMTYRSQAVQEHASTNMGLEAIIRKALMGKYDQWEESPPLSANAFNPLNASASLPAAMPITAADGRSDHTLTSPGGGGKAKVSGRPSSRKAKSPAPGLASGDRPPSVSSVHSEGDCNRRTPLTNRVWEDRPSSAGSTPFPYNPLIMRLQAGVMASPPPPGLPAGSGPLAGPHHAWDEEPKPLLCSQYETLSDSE
T2 sequence (O09106 whole entry, looked up): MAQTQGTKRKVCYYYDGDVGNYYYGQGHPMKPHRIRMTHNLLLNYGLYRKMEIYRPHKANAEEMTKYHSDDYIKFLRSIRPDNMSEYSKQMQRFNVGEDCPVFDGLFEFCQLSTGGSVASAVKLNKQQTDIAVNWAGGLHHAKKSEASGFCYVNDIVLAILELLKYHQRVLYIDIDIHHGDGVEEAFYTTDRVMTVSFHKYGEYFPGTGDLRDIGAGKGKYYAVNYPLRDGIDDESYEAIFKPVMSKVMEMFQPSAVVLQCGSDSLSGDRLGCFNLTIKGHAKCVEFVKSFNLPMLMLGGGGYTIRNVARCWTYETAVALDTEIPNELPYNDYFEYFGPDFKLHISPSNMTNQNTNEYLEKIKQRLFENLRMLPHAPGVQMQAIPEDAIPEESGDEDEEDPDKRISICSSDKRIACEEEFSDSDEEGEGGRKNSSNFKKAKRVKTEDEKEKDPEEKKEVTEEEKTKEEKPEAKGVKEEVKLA
T2 sequence (P70288 whole entry, looked up): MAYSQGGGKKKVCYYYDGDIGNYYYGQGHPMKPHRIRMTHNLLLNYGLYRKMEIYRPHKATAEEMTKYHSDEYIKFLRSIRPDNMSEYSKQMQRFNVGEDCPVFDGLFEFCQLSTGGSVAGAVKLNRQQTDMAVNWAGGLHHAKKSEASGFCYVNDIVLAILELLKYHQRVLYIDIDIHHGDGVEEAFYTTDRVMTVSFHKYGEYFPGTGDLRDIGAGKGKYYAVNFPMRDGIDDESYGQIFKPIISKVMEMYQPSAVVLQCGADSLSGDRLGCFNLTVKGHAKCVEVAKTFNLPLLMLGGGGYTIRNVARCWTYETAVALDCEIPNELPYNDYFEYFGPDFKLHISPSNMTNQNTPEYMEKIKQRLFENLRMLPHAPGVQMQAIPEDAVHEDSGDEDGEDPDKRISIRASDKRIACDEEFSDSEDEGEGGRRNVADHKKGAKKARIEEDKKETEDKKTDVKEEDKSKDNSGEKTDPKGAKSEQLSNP
Sequence of Histone deacetylase 2 (Q92769 whole entry): as the sequence (P70288 whole entry, looked up) above, with A289V, P477T, A480T counted along it
Sequence of Histone deacetylase 1 (Q13547 whole entry): as the sequence (O09106 whole entry, looked up) above, with K8R, E399D, D424E counted along it
Sequence of Histone deacetylase 1 (Mus musculus) (O09106 whole entry): as the sequence (O09106 whole entry, looked up) above

As for `Nc1ccccc1NC(=O)CCCCNC(=O)c1ccccc1`, the Activity result in [1] is on record as “Non-Toxic”.

Regarding `Nc1cc(F)ccc1NC(=O)/C=C/c1cnn(C/C=C/c2ccccc2)c1`, the outcome in data set [2], in data set [3], in data set [4], in data set [5] and in [6] was inactive. For the same compound, the Activity entry in data set [1] is listed as “Non-Toxic”.

With `Nc1ccccc1NC(=O)c1ccc(C(=O)Nc2ccccc2)cc1`, the half-maximal inhibitory concentration (IC50) (as a rule, the concentration that inhibits the measured activity by half) in [7] was found to be 5400 nM; in data set [10], 3000 nM; in data set [11] it was 16000 nM. For the same compound, the values for the Ratio IC50 in data set [8] and in data set [9] were 5.3 and 3, respectively.

On to `C[C@@H](Nc1ccccc1)c1ccc(C(=O)Nc2ccccc2N)cc1`, for which the concentration for half-maximal inhibition (IC50) in data set [7] came out at 4200 nM; in data set [10], 1300 nM; in data set [11], 5000 nM. Besides, the result in data set [12], in data set [13], in data set [14], in data set [15] and in data set [16] was Active. Also, in data set [1], the Activity entry is “Non-Toxic”.

As for `CN(Cc1ccc(C(=O)Nc2ccccc2N)cc1)c1ccccc1`, the concentration for half-maximal inhibition (IC50) in data set [7] is 500 nM; in data set [10], 1000 nM; in data set [11], 2800 nM.

As for `C[C@H](Nc1ccccc1)c1ccc(C(=O)Nc2ccccc2N)cc1`, the IC50 came to 8300 nM in data set [7], 2400 nM in data set [10] and 11000 nM in [11]. For the same compound, in [1], the Activity entry is reported as “Non-Toxic”.

`CC(Nc1ccccc1)c1ccc(C(=O)Nc2ccccc2N)cc1` (stereo not drawn): the IC50 came to 7000 nM in data set [7], 2300 nM in [10] and 8500 nM in data set [11]. In addition, the Ratio IC50 in [8] was 3.7; in data set [9] it was 1.2. Moreover, in data set [1], the Activity result was “Non-Toxic”. Further, the result in [17], in data set [18], in [19] and in data set [20] was Active.

For the compound `Nc1ccccc1NC(=O)CCCCCNc1ccccc1`, the half-inhibitory concentration (IC50) in data set [7] worked out at 1300 nM; in data set [10] it was 1200 nM; in data set [11], 400 nM.

In the case of `Nc1ccccc1NC(=O)c1ccc(CNc2ccccc2)cc1`, the IC50 in data set [7] was determined as 1400 nM; in data set [10] it was 1000 nM; in data set [11], 600 nM.

In the case of `Nc1ccccc1NC(=O)c1ccc(CNC(=O)OCc2cccnc2)cc1` [ENTINOSTAT], in data set [1], the Activity entry is on record as “Non-Toxic”.

As for `Nc1ccccc1NC(=O)CCCCCC(=O)c1ccccc1`, the values for the IC50 in data set [7], in [10] and in data set [11] were 3700 nM, 1900 nM and 1200 nM, respectively.
